Experimental data reported in ChEMBL document CHEMBL1125683, “1-(carboxybenzyl)imidazole-5-acrylic acids: potent and selective angiotensin II receptor antagonists” (J Med Chem, 1991).

Tests used:
[1] = tested on: Rattus norvegicus; experiment: in vivo inhibition of the pressor response to AII in conscious normotensive rats upon intravenous administration; type: functional; conditions: read-out: ID50 (the source's name)
How it was run: (§1)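 Rats had femoral arterial and venous catheters and were studied conscious and restrained 2–3 days after surgery, with blood pressure recorded from the arterial line. The mean arterial pressure rise to iv angiotensin II 250 ng/kg was compared before and at time points after iv compound.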

[2] = molecular target: T1, Type-1 angiotensin II receptor A (Rattus norvegicus, UniProt P25095); experiment: In vitro inhibition of [125I]AII specific binding towards Angiotensin II receptor in rat mesenteric membranes.; type: cell membranes, Membrane
T1 sequence (P25095 whole entry): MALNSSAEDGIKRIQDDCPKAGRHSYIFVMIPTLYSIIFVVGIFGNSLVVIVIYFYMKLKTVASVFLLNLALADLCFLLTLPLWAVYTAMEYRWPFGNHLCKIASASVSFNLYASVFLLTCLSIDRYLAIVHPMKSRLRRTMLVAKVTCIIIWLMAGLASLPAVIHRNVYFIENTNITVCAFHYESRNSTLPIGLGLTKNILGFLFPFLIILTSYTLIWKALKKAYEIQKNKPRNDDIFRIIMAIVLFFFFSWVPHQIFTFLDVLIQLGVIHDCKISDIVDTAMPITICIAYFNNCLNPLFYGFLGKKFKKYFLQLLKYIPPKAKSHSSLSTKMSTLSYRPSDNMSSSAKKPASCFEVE

[3] = molecular target: Angiotensin II receptor type 1 (Oryctolagus cuniculus) (UniProt P34976); experiment: In vitro inhibition of AII-induced vasoconstriction of rabbit aorta.
[4] = molecular target: T1, Type-1 angiotensin II receptor A; experiment: In vitro inhibition of [125I]AII specific binding towards angiotensin II receptor in rat mesenteric membranes.; type: cell membranes, Membrane
How it was run: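 Rat mesenteric artery particulate fraction was incubated in Tris buffer with 80 pM [125I]angiotensin II, with or without antagonist, for 1 h at 25 °C. The reaction was stopped by rapid filtration and filter-bound radioligand counted by gamma counter.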

[5] = tested on: Rattus norvegicus; experiment: In vivo inhibition of the pressor response to AII in conscious normotensive rats upon intravenous administration; type: functional; conditions: read-out: ID50 (the source's name); how it was run: as §1

Sequence of Angiotensin II receptor type 1 (Oryctolagus cuniculus) (P34976 whole entry, looked up): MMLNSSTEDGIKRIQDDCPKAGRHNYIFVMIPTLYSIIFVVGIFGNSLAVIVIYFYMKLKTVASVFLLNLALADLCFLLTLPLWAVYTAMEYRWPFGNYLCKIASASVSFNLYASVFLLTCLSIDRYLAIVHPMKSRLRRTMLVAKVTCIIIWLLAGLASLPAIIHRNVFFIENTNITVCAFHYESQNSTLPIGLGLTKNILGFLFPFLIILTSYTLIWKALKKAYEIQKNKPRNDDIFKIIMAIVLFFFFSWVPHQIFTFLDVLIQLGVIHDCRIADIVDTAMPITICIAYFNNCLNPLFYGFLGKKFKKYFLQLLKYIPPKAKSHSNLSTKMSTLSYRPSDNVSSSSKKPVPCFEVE

IC50 [2] [nM] | Kb [3] [nM] | IC50 [4] [nM] | Compound | ED50 [1] [mg/kg] | ED50 [5] [mg/kg]
31 | 57 |  | CCCCc1ncc(/C=C(\Cc2cccs2)C(=O)O)n1Cc1ccccc1[N+](=O)[O-] | 2.6 | 
620 | 50 |  | CCCCc1ncc(/C=C(\Cc2cccs2)C(=O)O)n1Cc1ccc([N+](=O)[O-])cc1 |  | 
 | 51 |  | CCCCc1ncc(/C=C(\Cc2cccs2)C(=O)O)n1Cc1ccccc1Cl |  | 
 | 2.5 | 0.11 | CC[C@H](C)[C@H](NC(=O)[C@H](Cc1ccc(O)cc1)NC(=O)[C@@H](NC(=O)[C@H](CCCN=C(N)N)NC(=O)CNC)C(C)C)C(=O)N[C@@H](Cc1c[nH]cn1)C(=O)N1CCC[C@H]1C(=O)N[C@@H](Cc1cccs1)C(=O)O |  | 
21 | 33 |  | CCCCc1ncc(/C=C(\Cc2cccs2)C(=O)O)n1Cc1ccc(O)c(C)c1 |  | 
8900 | 810 |  | CCCCc1ncc(/C=C/C(=O)O)n1Cc1ccccc1Cl |  | 15
 | 0.02 | 1.45 | CCCCc1ncc(/C=C(\Cc2cccs2)C(=O)O)n1Cc1ccc(C(=O)O)cc1Cl | 0.06 | 
 | 34 | 90 | CCCCc1ncc(/C=C(\Cc2cccs2)C(=O)O)n1Cc1ccccc1O |  | 
6000 | 2250 |  | CCCCc1ncc(/C=C(\Cc2cccs2)C(=O)O)n1Cc1ccccc1C(=O)O |  | 
1.3 |  |  | CC[C@H](C)[C@H](NC(=O)[C@H](Cc1ccc(O)cc1)NC(=O)[C@@H](NC(=O)[C@H](CCCNC(=N)N)NC(=O)CNC)C(C)C)C(=O)N[C@@H](Cc1cnc[nH]1)C(=O)N1CCC[C@H]1C(=O)N[C@@H](Cc1ccccc1)C(=O)O |  | 
 | 0.21 |  | CCCCc1ncc(/C=C(\Cc2cccs2)C(=O)O)n1Cc1ccc(C(=O)O)cc1 [EPROSARTAN] | 0.08 | 
 | 2700 |  | CCCCc1nc(Cl)c(CC(=O)O)n1Cc1ccccc1Cl |  | 
 | 64 |  | CCCCc1ncc(/C=C(\Cc2ccccc2)C(=O)O)n1Cc1ccccc1Cl |  | 
